Our source for the IC50, inhibition and Kd values is ChEMBL document CHEMBL4725413, “Quinoline-Pyrazole Scaffold as a Novel Ligand of Galectin-3 and Suppressor of TREM2 Signaling” (ACS Med Chem Lett, 2020).

Assay [1] in a line: Inhibition of recombinant human galectin-3/recombinant human TREM2 interaction assessed as reduction in TR-FRET signal incubated for 3 hrs by TR-FRET assay. The gist of the method:
(§1)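 TR-FRET using Eu cryptate-labelled galectin-3 (donor) and Alexa Fluor 647-labelled TREM2 (acceptor). Disruption of binding lowers the TR-FRET ratio. Single-point screening was at 10 μM, with hits defined as >5 SD below the mean signal. Dose-response runs gave IC50.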
A general note: TR-FRET usually uses a lanthanide donor and a delayed reading to cut background.

Assay [2] is filed under the species Homo sapiens. The assay can be described thus: Inhibition of recombinant human galectin-3/recombinant human TREM2 interaction assessed as reduction in TR-FRET signal at 10 uM incubated for 3 hrs by TR-FRET assay relative to control. The method in brief: as §1
Assay [3] concerns the target T1, Galectin-3 (Homo sapiens, UniProt P17931). The assay can be described thus: Inhibition of galectin 3 in mouse BWZ cells transfected with TREM2 and DAP12 assessed as reduction in lacZ activity incubated for 24 hrs by lacZ reporter gene based beta-galactosidase assay. In kind it is cell-based. The settings on record: dose microM 2.5-10, time 24.0 hrs. The gist of the method: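 TREM2-DAP12 reporter assay in BWZ thymoma cells transfected with TREM2 and DAP12. Galectin-3 (5 μM) was the stimulant, co-incubated with a range of compound concentrations. NFAT-driven LacZ β-galactosidase activity was the read-out. Controls were unstimulated cells and galectin-stimulated cells without compound, plus untransfected BWZ cells. Mean ± SD, n = 3.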
A general note: In a reporter assay the amount or activity of a reporter protein is the signal.

The subject of assay [4] is BV-2. As to the kind of experiment: Antiinflammatory activity in mouse BV-2 cells assessed as reduction in Abeta-induced IL-12 release at 10 uM incubated for 12 hrs by ELISA relative to control. The assay is classed as functional. The gist of the method:
(§2)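 BV2 microglia co-treated with Aβ fibrils (10 μM) for 12 h, with or without a range of test-compound concentrations. TNFα, IL12 and IL8 were quantified in culture medium. Values are relative to untreated control. Mean ± SD, n = 3.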
For orientation: In an ELISA, binding on a coated surface is turned into a signal by an enzyme label.

In assay [5] the target is Galectin-1 (Homo sapiens, UniProt P09382). The assay can be described thus: Binding affinity to recombinant human galectin 1 assessed as dissociation constant by fluorescent anisotropy assay.
For assay [6], the system named is BV-2. As to the kind of experiment: Antiinflammatory activity in mouse BV-2 cells assessed as reduction in Abeta-induced IL-12 release incubated for 12 hrs by ELISA. The assay is classed as functional, cell-based. The following applies: dose microM 2.5-10, time 12.0 hrs. The gist of the method: as §2
For assay [7], the target named is T1, Galectin-3. As to the kind of experiment: Binding affinity to recombinant human galectin 3 assessed as dissociation constant by fluorescent anisotropy assay. The gist of the method: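 Fluorescence anisotropy. Increasing galectin concentrations were titrated against a fixed concentration of small molecule until anisotropy reached a maximum (saturation), and Kd was derived from this.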

Assay [8] relates to BV-2. As to the kind of experiment: Antiinflammatory activity in mouse BV-2 cells assessed as reduction in Abeta-induced TNFalpha release at 10 uM incubated for 12 hrs by ELISA relative to control. In kind it is functional. The gist of the method:
as §2

The test system of assay [9] is BV-2. The assay can be described thus: Antiinflammatory activity in mouse BV-2 cells assessed as reduction in Abeta-induced TNFalpha release incubated for 12 hrs by ELISA. The assay is classed as functional, cell-based. The settings on record: dose microM 2.5-10, time 12.0 hrs. The gist of the method: as §2
Assay [10] concerns the target T1, Galectin-3. The assay can be described thus: Binding affinity to recombinant human galectin 3 assessed as dissociation constant by SPR assay. The gist of the method: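 SPR with galectin-3 for Kd estimation. TREM2 was also run by SPR as a counter-target.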
In assay [11] the test system is BV-2. As to the kind of experiment: Antiinflammatory activity in mouse BV-2 cells assessed as reduction in Abeta-induced IL-8 release incubated for 12 hrs by ELISA. In kind it is functional, cell-based. The settings on record: dose microM 2.5-10, time 12.0 hrs. The method in brief: as §2

T1 sequence (P17931 whole entry): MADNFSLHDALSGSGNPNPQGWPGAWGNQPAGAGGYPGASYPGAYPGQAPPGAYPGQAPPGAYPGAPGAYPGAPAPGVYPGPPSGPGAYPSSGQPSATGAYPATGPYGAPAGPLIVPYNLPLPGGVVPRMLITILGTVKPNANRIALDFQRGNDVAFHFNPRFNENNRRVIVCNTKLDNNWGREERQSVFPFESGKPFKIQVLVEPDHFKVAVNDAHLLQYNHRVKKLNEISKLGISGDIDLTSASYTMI
Chain of Galectin-1 (P09382 whole entry): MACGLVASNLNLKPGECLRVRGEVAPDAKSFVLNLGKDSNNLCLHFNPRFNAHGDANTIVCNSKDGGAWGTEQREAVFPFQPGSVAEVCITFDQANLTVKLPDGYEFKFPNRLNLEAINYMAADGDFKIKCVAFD

`Cn1cc(-c2ccncc2)c(-c2ccc(OCc3ccc4ccccc4n3)cc2)n1` [MARDEPODECT]: the IC50 in assay [1] came out at 91 nM. The inhibition was above 95% in assay [2]; “Dose-dependent effect” in assay [3]; “Dose-dependent effect” in [6]; “Dose-dependent effect” in assay [9]; “Dose-dependent effect” in [11]. The inhibition at 10 µM in assay [4] was found to be 40%; in assay [8], 50%. The Kd is above 500000 nM in assay [5], 150 nM in [7] and 290 nM in assay [10].

What is called IC50 is the concentration at which inhibition is half-maximal. As a reminder, the inhibition is the change of the read-out against control, counted positive when it falls. As a reminder, the Kd is the free concentration of one partner at which half of the binding sites on the other are occupied at equilibrium, for simple one-to-one binding.
